Test results from PMC8649514 (Journal of the American Heart Association: Cardiovascular …, 2021).
Bridges are numbered along the chain shown (N, C = ends). Where no end group is shown, it is not given here.

How the values were obtained:
[1] = test system: ventricular lysates of β2‐AR transgenic mouse hearts; experiment: Quantification of peptide accumulation in mouse heart lysates; format: in vivo; conditions: sulfo‐Cy5.5 cyclic peptide iv 0.5 mg/kg, 4 h, β2‐AR Tg mice; n=4 per group
[2] = test system: heart and organs of β2‐AR transgenic mice; experiment: Cardiac tracer uptake in whole organs by ex vivo NIR fluorescence imaging; set-up: species or system mouse; conditions: iv 0.5 mg/kg, 4 h, whole-organ Odyssey scan; P=0.057–0.1; n=4 per group
[3] = test system: collagen IV; experiment: Coimmunostaining of collagen IV and T peptide in human cardiac tissue; conditions: ex vivo costaining, IHD patient heart section, confocal microscopy
How it was run: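 Fresh-frozen IHD and nonfibrotic donor human heart cryosections (10 or 5 µm) were PBS-washed, blocked in 10% normal goat serum for 2 h at room temperature, and incubated 72 h at 4 °C with sulfo-Cy5.5 T peptide (0.0375 µg/mL in PBS). Collagen IV was stained with primary antibody (10 µg/mL, overnight, 4 °C) and Alexa Fluor 488 anti-rabbit secondary (2 µg/mL). Nuclei were stained with Hoechst (5 µg/mL), and images were taken by confocal microscopy at ×20.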

Substance | amount of peptide per gram tissue, left vs right transgenic ventricle [1] | peptide accumulation in kidneys and lungs, fibrotic vs nontransgenic mice [2] | overlap with collagen IV in human cardiac tissue [3]
GKWHCTTKFPHHYCLYG (disulfide 5-14 (inferred)) [cyclic peptide] | twice | near‐significant enhancement | 
TLTYTWS [T peptide] |  |  | high degree of overlap
